# Data: ChEMBL document CHEMBL1127574, “Design and synthesis of ellipticinium salts and 1,2-dihydroellipticines with high selectivities against human CNS cancers in vitro” (1994)
# Experiments:
# Format in all cases: functional
# SF-268 [1] = assay: Tested in vitro for cytotoxicity in SF-268 cell lines; settings: Homo sapiens
# Method in brief: (§1)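 Compounds dissolved in DMSO, then diluted 500-fold into aqueous medium. The resulting aqueous solutions or suspensions were added to the cultured human tumour cell lines, and the cells were exposed for 48 h. Growth was read colorimetrically in one of two ways: a metabolic assay in which viable cells reduce a tetrazolium salt to a formazan dye, or a protein stain for total cellular protein.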
# M19-MEL = assay: Tested in vitro for cytotoxicity in M19-MEL cell line of Melanoma; settings: Homo sapiens, read-out: Log TGI (converted); method in brief: as §1
# DMS-114 = assay: Tested in vitro for cytotoxicity in DMS114 cell lines; settings: Homo sapiens; method in brief: as §1
# CCRF-CEM [2] = assay: Tested in vitro for cytotoxicity in CCRF-CEM cell lines; settings: Homo sapiens; method in brief: as §1
# COLO 205 = assay: Tested in vitro for cytotoxicity in COLO 205 cell lines; settings: Homo sapiens; method in brief: as §1
# HCT-116 = assay: Tested in vitro for cytotoxicity in HCT116 cell line of Colon Cancer; settings: Homo sapiens, read-out: Log TGI (converted); method in brief: as §1
# LXFL 529 = assay: Tested in vitro for cytotoxicity in LXFL-529 cell line of Non-Small Cell Lung Cancer; settings: Homo sapiens, read-out: Log TGI (converted); method in brief: as §1
# RXF 631 = assay: Tested in vitro for cytotoxicity in RXF-631 cell line of Renal cancer; settings: Homo sapiens, read-out: Log TGI (converted); method in brief: as §1
# CCRF-CEM [3] = assay: Tested in vitro for cytotoxicity in CCRF-CEM cell line of Leukemia; settings: Homo sapiens, read-out: Log TGI (converted); method in brief: as §1
# NCI-H522 = assay: Tested in vitro for cytotoxicity in NCI-H522 cell line of Non-Small Cell Lung Cancer; settings: Homo sapiens, read-out: Log TGI (converted); method in brief: as §1
# RPMI-8226 = assay: Tested in vitro for cytotoxicity in RPMI-8226 cell line of Leukemia; settings: Homo sapiens, read-out: Log TGI (converted); method in brief: as §1
# UACC-257 = assay: Tested in vitro for cytotoxicity in UACC-257 cell line of Melanoma; settings: Homo sapiens, read-out: Log TGI (converted)
# Method in brief: (§2)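 Compounds dissolved in DMSO and diluted 500-fold into aqueous medium; aliquots of the resulting solutions or suspensions added to cultured human tumor cells for 48 h. Growth read colorimetrically, either by tetrazolium reduction to formazan by viable cells or by protein staining of total cellular protein.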
# KM-20L2 = assay: Tested in vitro for cytotoxicity in KM20L2 cell line of Colon Cancer; settings: Homo sapiens, read-out: Log TGI (converted)
# Method in brief: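 Compound DMSO solutions diluted 500-fold into aqueous medium; the resulting solutions or suspensions were added to cultured human tumor cells for 48 h. Growth was read colorimetrically, either by tetrazolium reduction to formazan by viable cells or by a protein stain for total cellular protein.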
# SF-268 [4] = assay: Tested in vitro for cytotoxicity in SF-268 cell line of CNS cancer; settings: Homo sapiens, read-out: Log TGI (converted); method in brief: as §1
# HCC 2998 = assay: Tested in vitro for cytotoxicity in HCC2998 cell line of Colon Cancer; settings: Homo sapiens, read-out: Log TGI (converted); method in brief: as §1
# HOP-18 = assay: Tested in vitro for cytotoxicity in HOP-18 cell line of Non-Small Cell Lung Cancer; settings: Homo sapiens, read-out: Log TGI (converted); method in brief: as §1
# M14 = assay: Tested in vitro for cytotoxicity in M14 cell line of Melanoma; settings: Homo sapiens, read-out: Log TGI (converted); method in brief: as §1
# HT-29 = assay: Tested in vitro for cytotoxicity in HT-29 cell line of Colon Cancer; settings: Homo sapiens, read-out: Log TGI (converted); method in brief: as §1
# CAKI-1 [5] = assay: Tested in vitro for cytotoxicity in CAKI-1 cell line of Renal cancer; settings: Homo sapiens, read-out: Log TGI (converted); method in brief: as §1
# Malme-3M = assay: Tested in vitro for cytotoxicity in MALME-3M cell line of Melanoma; settings: Homo sapiens, read-out: Log TGI (converted); method in brief: as §1
# UO-31 = assay: Tested in vitro for cytotoxicity in UO-31 cell line of Renal cancer; settings: Homo sapiens, read-out: Log TGI (converted); method in brief: as §2
# CAKI-1 [6] = assay: Tested in vitro for cytotoxicity in CAKI-1 cell lines; settings: Homo sapiens; method in brief: as §1
# A498 = assay: Tested in vitro for cytotoxicity in A498 cell line of Renal cancer; settings: Homo sapiens, read-out: Log TGI (converted); method in brief: as §1
# DLD-1 = assay: Tested in vitro for cytotoxicity in DLD-1 cell line of Colon Cancer; settings: Homo sapiens, read-out: Log TGI (converted); method in brief: as §1
# U-251 = assay: Tested in vitro for cytotoxicity in U251 cell line of CNS Cancer; settings: Homo sapiens, read-out: Log TGI (converted); method in brief: as §2
# SK-MEL-2 = assay: Tested in vitro for cytotoxicity in SK-MEL-2 cell line of Melanoma; settings: Homo sapiens, read-out: Log TGI (converted); method in brief: as §1
# HCT-15 = assay: Tested in vitro for cytotoxicity in HCT-15 cell line of Colon Cancer; settings: Homo sapiens, read-out: Log TGI (converted); method in brief: as §1
# HOP-62 = assay: Tested in vitro for cytotoxicity in HOP-62 cell line of Non-Small Cell Lung Cancer; settings: Homo sapiens, read-out: Log TGI (converted); method in brief: as §1
# SK-MEL-5 = assay: Tested in vitro for cytotoxicity in SK-MEL-5 cell line of Melanoma; settings: Homo sapiens, read-out: Log TGI (converted); method in brief: as §2
# UACC-62 = assay: Tested in vitro for cytotoxicity in UACC-62 cell line of Melanoma; settings: Homo sapiens, read-out: Log TGI (converted); method in brief: as §2
# K562 = assay: Tested in vitro for cytotoxicity in K-562 cell line of Leukemia; settings: Homo sapiens, read-out: Log TGI (converted); method in brief: as §1
smiles,measurement,setting,value
COc1ccc2[nH]c3c(C)c4cc[n+](C)cc4c(C)c3c2c1,GI50,SF-268 [1],0.409 µM
same,TGI,M19-MEL,25.1 µM
same,GI50,DMS-114,0.811 µM
same,GI50,CCRF-CEM [2],4.22 µM
same,GI50,COLO 205,2.4 µM
same,TGI,HCT-116,> 100 µM
same,TGI,LXFL 529,10 µM
same,TGI,RXF 631,> 100 µM
same,TGI,CCRF-CEM [3],> 100 µM
same,TGI,NCI-H522,7.94 µM
same,TGI,RPMI-8226,> 100 µM
same,TGI,UACC-257,> 100 µM
same,TGI,KM-20L2,> 100 µM
same,TGI,SF-268 [4],5.01 µM
same,TGI,HCC 2998,63.1 µM
same,TGI,HOP-18,> 100 µM
same,TGI,M14,> 100 µM
same,TGI,HT-29,> 100 µM
same,TGI,CAKI-1 [5],> 100 µM
same,TGI,Malme-3M,25.1 µM
same,TGI,UO-31,> 100 µM
same,GI50,CAKI-1 [6],48.2 µM
same,TGI,A498,> 100 µM
same,TGI,DLD-1,> 100 µM
same,TGI,U-251,5.01 µM
same,TGI,SK-MEL-2,63.1 µM
same,TGI,HCT-15,> 100 µM
same,TGI,HOP-62,6.31 µM
same,TGI,SK-MEL-5,20 µM
same,TGI,UACC-62,> 100 µM
same,TGI,K562,> 100 µM
